Assay outcomes from PubChem BioAssay.
NR3A LBD binder – modulators (binders) of human NR3A ligand-binding domain; NR3A LBD differential scanning fluorimetry, Tm shift; 0% = protein alone, 100% = glycine-bound protein; Tm shift relative to glycine control, % at 25 µM; actives 2.5% (n = 340,000); AID 1259313;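 active = melting temperature shift of at least 10% of the positive control shift, at one fixed dose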
JMJD2C inh – inhibitors of human GASC-1 (JMJD2C) demethylase. GST-JMJD2C(1-420) H3K9me3 demethylation, DELFIA europium. inhibition, % at 2.35 µM. actives 0.069% (n = 330,000);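 active = more than half of a compound's replicate wells show inhibition beyond 50%, single wells judged on their own value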;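 note: signal counts dimethyl H3K9 product captured on neutravidin plate; 0% = median of DMSO wells and 100% = 0.3 times that DMSO median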
Target sequence (Q9H3R0 1-420 limits assumed): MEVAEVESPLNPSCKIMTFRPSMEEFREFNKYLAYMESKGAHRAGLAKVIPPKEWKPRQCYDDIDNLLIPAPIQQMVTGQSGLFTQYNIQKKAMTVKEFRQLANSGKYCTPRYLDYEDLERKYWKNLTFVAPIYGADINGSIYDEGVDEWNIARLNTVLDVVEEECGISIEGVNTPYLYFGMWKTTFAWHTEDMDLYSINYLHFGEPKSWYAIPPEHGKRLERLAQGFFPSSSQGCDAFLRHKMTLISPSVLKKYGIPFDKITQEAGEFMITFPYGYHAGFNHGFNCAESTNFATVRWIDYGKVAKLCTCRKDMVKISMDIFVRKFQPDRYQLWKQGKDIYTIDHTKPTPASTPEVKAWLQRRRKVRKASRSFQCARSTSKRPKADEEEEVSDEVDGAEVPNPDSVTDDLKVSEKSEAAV
Rtt109 Vps75 – C. albicans Rtt109 histone acetyltransferase inhibition; purified Rtt109/Vps75, ThioGlo CoA-SH fluorescence, 4 h; inhibition, % at 34.9 µM; actives 0.16% (n = 330,000); AID 540336;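 active = inhibition of at least 50% in every replicate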
T cell modulator – T cell immune modulation candidate; 2C CD8+ T cell-vesicle binding, flow cytometry; stronger effect = lower value; response (vesicle binding), % at 7 µM; actives 0.068% (n = 330,000);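 active = response, share of CD8 T cells binding vesicles, and their 90th percentile fluorescence all below set limits, cut at about 80% in these data, passing the limit was not always enough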;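 note: values below 100% mean blocked vesicle binding to the CD8+ T cells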
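Material: 2C TCR transgenic mouse naive CD8+ T cells, MACS-purified. Also added: QL9-charged Drosophila Ld/ICAM-1/B7-1 vesicles. Timing: binding 1.5 h at 37 °C. Measured by: high-throughput flow cytometry with anti-B7-1 and anti-CD8 staining. Read-out: percent CD8+ FL2 mean versus row control. Controls: Unloaded micro-vesicles (low), QL9 vesicles with 0.7% DMSO (high).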
* = called active by the depositor; i = inactive; nt = no result shown. Rows were chosen to be rich in hits. Some 2.8% of all compounds tested hit in one or more screens of this group.

SMILES | NR3A LBD binder | JMJD2C inh | Rtt109 Vps75 | T cell modulator
CC(=O)Nc1ccc(OCC(=O)NCc2ccccc2)cc1 | -1.1 | 8.8 | 52.4* | 202.8
Nc1ccccc1Nc1cc(-c2ccccc2)nn1-c1cccc(Cl)c1 | 11.2* | 2.0 | 4.4 | 323.6
CCOCCCNC(=O)C1(O)c2cc(Br)ccc2NC(=O)N1c1cccc(OC)c1 (stereo unspecified) | -1.0 | 2.7 | 2.0 | 565.1
O=C(O)c1ccc(Nc2nc(-c3ccc([N+](=O)[O-])cc3)nc3ccccc23)cc1 | 7.5 | 5.4 | -3.7 | 218.0
COc1ccc(N=C2NC(=O)/C(=C/c3ccc(O)c(OC)c3)S2)cc1 | 19.8* | -0.9 | -9.9 | 139.4
COc1cc(/C=C/c2noc(-c3ccccc3O)n2)ccc1OC(C)=O | -0.5 | 14.7 | 4.8 | 200.5
O=C(N/N=C/c1c[nH]c2ccccc12)c1cccs1 | 22.6* | 4.8 | nt | 261.1
CCOC(=O)[C@H]1[C@H]2COc3ccccc3[C@@H]2N2C(=O)c3c(C)cc(C)cc3NC(=O)[C@@]12C | -3.1 | 3.1 | 2.0 | nt
COc1cc(/C=C2\SC(=Nc3ccc(O)cc3)NC2=O)cc(OC)c1OC | -5.1 | -7.6 | nt | 315.8
O=C(COc1ccc(Cl)cc1)Nc1ccccc1Cl | 2.2 | -5.1 | 7.8 | 149.9
N#Cc1ccccc1OCC(=O)N(Cc1nnc(-c2ccccc2Cl)o1)C1CC1 | -2.7 | 5.3 | 34.2 | 177.2
COc1ccc(/C=C/c2ccc(=O)n(Cc3ccccc3)n2)cc1 | 15.5* | 18.2 | -7.0 | 266.6
COc1ccc(NC(=O)c2[nH]c(C)c(C(C)=O)c2C)cc1S(=O)(=O)Nc1ccc(Br)cc1 | 11.4* | 0.0 | -5.9 | 291.9
O=C(Nc1ccc(O)cc1)c1c(O)c2c([nH]c1=O)CCCC2 | 15.1* | -15.4 | 1.9 | nt
Cc1c(NC(=O)c2ccc(NS(=O)(=O)c3ccc(F)c(F)c3)cc2)c(=O)n(-c2ccccc2)n1C | -0.3 | 2.9 | -7.3 | 484.3
O=C(Nc1ccc(NC(=S)NC(=O)c2ccccc2F)cc1)c1cccs1 | 19.5* | -10.6 | 10.0 | 620.0
O=C(Nc1ccc(Cl)cc1)Nc1nnc(CSCc2ccc(Cl)cc2)s1 | 24.1* | 0.6 | -7.0 | 253.1
COc1ccc(/C=C2\SC(=S)N(CCC(=O)Nc3cccc(O)c3)C2=O)cc1 | 35.0* | -13.4 | 7.5 | nt
CC(C)C(c1nnnn1Cc1ccc2c(c1)OCO2)N1CCN(C)CC1 (stereo unspecified) | 1.3 | -1.4 | 6.4 | 210.1
NC(=O)c1ccc(N2CCN(S(=O)(=O)c3ccccc3)CC2)c([N+](=O)[O-])c1 | 0.8 | 7.0 | -1.0 | 386.5
O=C(/C=C/c1ccco1)Nc1ccc2nn(-c3ccccc3)nc2c1 | 13.8* | -7.9 | 2.2 | 539.9
O=[N+]([O-])c1ccc(NN=Cc2cccc3ccccc23)nc1 | 28.7* | nt | -5.8 | nt
O=C(O)c1ccc(N/N=C/C=C/c2ccc([N+](=O)[O-])o2)cc1 | 11.6* | 0.3 | 10.5 | 370.4
O=[N+]([O-])c1ccc2nc(-c3ccc(Cl)cc3)[nH]c2c1 | 28.3* | 10.6 | -5.5 | 464.2
O=c1c(O)c(-c2ccc(O)c(O)c2)oc2cc(O)cc(O)c12 | 22.0* | -52.1 | 1.5 | 604.0
SMILES | NR3A LBD binder | JMJD2C inh | Rtt109 Vps75 | T cell modulator
O=[N+]([O-])c1ccc(N/N=C/C=C/c2ccco2)cc1 | 41.4* | nt | -1.6 | 485.2
O=[N+]([O-])c1ccc(-c2nc(Nc3ccc(O)cc3)c3ccccc3n2)cc1 | 22.9* | 3.9 | -3.2 | 196.2
COc1ccc2c(c1)c(CC(=O)Nc1cccc(S(N)(=O)=O)c1)c(C)n2C(=O)c1ccc(Cl)cc1 | 22.9* | -4.1 | -3.4 | 233.3
COc1cc(C(=O)N/N=C/c2cccc(Oc3ccccc3)c2)ccc1O | 11.2* | -2.5 | 17.2 | 371.6
Cc1c(C(c2ccc(C(=O)O)cc2)c2c(C)n(C)n(-c3ccccc3)c2=O)c(=O)n(-c2ccccc2)n1C | 0.5 | 2.5 | -7.2 | 196.2
Cn1cccc1-c1cc(C(=O)N/N=C/c2ccc(F)cc2)[nH]n1 | 8.8 | 4.5 | 5.9 | 219.9
O=C(Nc1ccc2c(c1)oc1ccccc12)c1ccncc1 | 14.8* | 21.1 | 3.2 | 384.2
CCC(C(=O)NCc1ccc(F)cc1)N(Cc1ccco1)C(=O)c1snc(C(N)=O)c1N (stereo unspecified) | -10.3 | 39.0 | 1.5 | 617.3
COc1ccc(NS(=O)(=O)c2cccc(NC(=O)CCC(=O)c3ccc(Cl)cc3)c2)cc1 | 26.1* | 7.4 | 5.9 | 552.0
Cc1ccc(OCC(O)CNS(=O)(=O)c2ccccc2C(=O)O)cc1 (stereo unspecified) | 13.1* | 0.6 | -21.0 | 261.0
Cc1cccc(OCC(=O)NC(=S)Nc2ccccc2N2CCOCC2)c1C | 15.9* | -17.0 | -15.7 | 295.5
